# Screening data: PubChem BioAssay, several laboratories
# GSH fluor: compound fluoresces at 488/530 nm on GSH beads. GSH beads flow cytometry, compound fluorescence 488/530 nm; stronger effect = higher value. AID 1776. fluorescence (KMESF) at 10 µM. 190,000 compounds, 0.25% hits; in the data active means fluorescence above about 89;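 further: glutathione beads carrying GST-tagged Bcl family fusion proteins plus one bare bead set; values are compound well signal with DMSO vehicle wells as background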
# ABCG2 inh: inhibitors of human ABCG2 transporter, ABCB1 counter-screen. inhibition, % at 6.6 µM. Q9UNQ0. AID 1325. 190,000 compounds, 0.1% hits. IgMXP3 cells, JC-1 efflux, flow cytometry;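 active means inhibition above 80%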;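 further: 0% = DMSO and 100% = nicardipine control wells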
#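 Measure – % inhibition of efflux relative to nicardipine and DMSO · Test system – ABCG2 IgMXP3 and barcoded ABCB1 CCRF-Adr cell mix · Control set – nicardipine as high control, DMSO as low control · Compound – one concentration, 6.6 µM final · Signal – flow cytometry of retained JC-1 fluorescence · Timing – 10 min exposure at 25 °C with rotation, no wash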
# L major viab: reduces viability of Leishmania major promastigotes; resazurin fluorescence viability; inhibition, % at 10 µM; 200,000 compounds, 9% hits; AID 1063;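 further: promastigotes grown with compound for 44 hours at 28 °C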
# PKD1 inh: inhibitors of human PKD1 kinase | Q15139 | 200,000 compounds, 0.056% hits | PKD1 kinase fluorescence polarization assay | inhibition, % (concentration not given with the values)
# ABCB1 block: blocks JC-1 efflux by human ABCB1 transporter; P08183; CCRF-Adr cells, flow cytometry; inhibition, % at 6.6 µM; 190,000 compounds, 0.067% hits; AID 1326; in the data active means inhibition above about 40%;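 further: 0% = vehicle and 100% = reference inhibitor; higher value means more JC-1 retained so stronger ABCB1 efflux block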
# Avidin fluor: avidin bead compound fluorescence profile. 220,000 compounds, 0.38% hits. Avidin beads, compound fluorescence 488/530 nm, flow cytometry; stronger effect = higher value. fluorescence (KMESF) at 10 µM. AID 1775; in the data active means fluorescence above about 47
# * = called active by the depositor; . = not tested or not shown. This excerpt belongs to a sample that is enriched for hits. Unless noted, no stated cut-off is given here; in the data, active means inhibition above about 50%; inactive means the rest.
SMILES,GSH fluor,ABCG2 inh,L major viab,PKD1 inh,ABCB1 block,Avidin fluor
Cc1cc2oc(=O)cc(Cn3ncc(Cl)c(Cl)c3=O)c2cc1Cl,14,5.7,99.7*,7.6,1.1,6
CCCN(CCC)CC(O)CN(c1cc([N+](=O)[O-])ccc1OC)S(=O)(=O)c1ccccc1 (stereo not given),13,0.8,63.5*,-8.9,0.8,17
Cc1cc(-c2csc(NC(=O)c3ccc(C#N)cc3)n2)c(C)n1Cc1ccco1,11,0.0,51.5*,-4.5,1.1,13
COc1cccc(-n2c(SCC#N)nnc2-c2cnccn2)c1,247*,-0.5,-4.4,-6.7,-0.3,6
OCCn1c(-c2ccc(F)cc2)csc1=Nc1ccccc1,22,-11.2,1.7,-2.5,3.3,12
CC(=O)c1ccc(NC(=O)COC(=O)CCc2ccc(S(=O)(=O)N3CCOCC3)cc2)cc1,.,.,.,.,.,2
CCSc1nnc(NC(=O)CCCOc2ccc(C)cc2)s1,19,0.6,-1.4,-6.6,0.8,6
CCc1ccc(NC(=O)C2(c3ccccc3)CC2(Cl)Cl)cc1 (stereo not given),22,6.5,95.7*,-12.2,1.4,11
CCOC(=O)C(CCCP(=O)(c1ccccc1)c1ccccc1)(NC(C)=O)C(=O)OCC,.,.,.,.,.,5
Cc1n[nH]c(=O)n1-c1ccc(OCc2ccccc2)cc1,13,0.6,-4.8,-3.7,-0.5,6
Cn1c(CN2CCCCC2)c(C#N)c2ccccc21,14,3.3,-2.2,-14.1,0.6,11
CCC(C)(C)n1nnnc1C(c1cc2ccc(OC)cc2[nH]c1=O)N1CCc2ccccc2C1 (stereo not given),34,18.6,99.8*,-13.6,5.0,14
COC(=O)CCCC1=CC2=C(c3ccccc3)C(=O)C(C)(OC(=O)C3CCCC3)C(=O)C2=CN1CCc1c[nH]c2ccccc12 (stereo not given),.,.,.,.,.,6
CC(C)n1c(NCCO)nc2ccccc21,13,-0.8,6.5,-4.7,-0.1,7
COc1ccc(/C=C/CN2CCN(CCc3ccccc3)C(CCO)C2)cc1 (stereo not given),10,2.8,89.6*,-5.3,4.0,3
Cc1cc(C)c(S(=O)(=O)N(C2=NCCS2)S(=O)(=O)c2c(C)cc(C)cc2C)c(C)c1,14,1.0,98.2*,-2.6,1.2,23
CCc1cccc2c(C(=O)COC(=O)c3nn(C)c(=O)c4ccccc34)c[nH]c12,60,2.4,-0.6,10.9,0.1,9
CC(C)c1ccc(OCC(=O)NCc2ccco2)cc1,11,0.9,-4.0,-7.6,0.3,9
CC(C)(C)c1ccc(OCCN2CCCC2)cc1,10,0.1,97.5*,-2.7,0.2,7
CCn1c(CNC(=O)COc2ccc(C(C)C)cc2)nnc1SCC(=O)Nc1ccccc1C(C)C,18,6.9,76.3*,-8.4,2.0,15
COc1ccc(/C=C2\SC(=O)N(CCNC(=O)C3CC4C=CC3C4)C2=O)cc1 (stereo not given),16,10.0,95.8*,5.5,1.7,9
Cc1oc(=O)c(NC(=O)c2cccc(Cl)c2)cc1C(=O)c1ccccc1,32,27.9,5.8,-10.2,0.3,8
CCSc1nnc(NC(=O)C2CC(=O)N(Cc3ccccc3)C2)s1 (stereo not given),21,3.6,-1.7,-6.3,0.8,7
CC(=O)C1=C(C)NC(SCC(=O)c2ccc(Cl)cc2Cl)=C(C#N)C1c1ccco1 (stereo not given),28,60.2,61.4*,9.3,4.4,36
CC[C@H](C)[C@@H](NC(=O)O[C@@H]1C(=O)c2cc(Br)ccc2O[C@H]1c1cccc(OC)c1)C(=O)OC,19,0.0,0.4,-4.3,0.4,10
SMILES,GSH fluor,ABCG2 inh,L major viab,PKD1 inh,ABCB1 block,Avidin fluor
O=C(COC(=O)c1cccc(NC(=O)c2ccco2)c1)c1ccc(Br)cc1,32,7.1,98.7*,4.1,3.8,15
CCOC(=O)COc1ccc2c(c1)c(C(=O)OCC)c(C)n2CC,31,18.7,-7.8,5.3,2.0,12
Cc1c(Cl)c([N+](=O)[O-])nn1Cc1ccc(C(=O)N/N=C\c2cccc(Br)c2)o1,22,-1.7,54.9*,-5.1,0.2,25
Cc1ccc(/C=N\NC(=O)/C(=C\Nc2nccc(C)n2)NC(=O)c2ccccc2)cc1,.,.,.,.,.,8
COc1cc(CN2CCN(S(=O)(=O)c3ccc(NC(C)=O)cc3)CC2)cc(OC)c1O,14,0.0,-6.4,-10.7,0.0,23
CCOc1cc(CNCC2CCCN2CC)cc(Cl)c1OC (stereo not given),10,-0.1,2.4,-5.4,0.0,21
c1ccc2[nH]c(NN=C3CCCCCC3)nc2c1,15,16.5,74.7*,-2.2,0.6,8
Cc1cc(=O)oc2cc(OCC(=O)NCc3ccccn3)ccc12,17,3.9,2.5,-4.1,1.0,11
c1ccc(C2=Nc3cccnc3C(c3ccccc3)=NN2)cc1,12,0.0,9.4,-0.4,0.1,10
Oc1ccc(Cl)cc1C(C#Cc1ccccc1)N1CCOCC1 (stereo not given),15,-1.1,0.3,-4.6,-0.3,31
CN(Cc1ccccc1)S(=O)(=O)c1ccc(C(=O)Nc2nnc(C3CC3)o2)cc1,44,3.4,99.2*,7.4,0.6,13
CCOC(=O)c1cc(-c2ccc(C)cc2)n(CCC(=O)NC(C)CC)c1C (stereo not given),19,5.4,5.6,0.0,1.8,64*
CCCc1nc(N2CCOCC2)c2sc(=S)n(-c3ccccc3)c2n1,12,0.1,-1.4,-1.7,0.1,7
CCN/N=C(\Cc1nc2ccccc2[nH]1)c1ccccc1,10,2.5,74.7*,-5.0,1.1,11
Cc1cc(N2CCOCC2)c2c(N)c(C)cc(C)c2n1,26,1.2,3.4,5.9,0.4,61*
N#CC(C(=O)NC1CCCCC1)c1nc2ccccc2nc1N1CCN(c2ccc(F)cc2)CC1 (stereo not given),21,0.2,-4.8,0.8,0.5,43
COC(=O)CCC(=O)NNC(=O)c1ccc(Cl)cc1Cl,42,1.0,11.9,3.4,0.6,113*
Cc1ccc(NC(=O)COC(=O)Cn2nc(C)c([N+](=O)[O-])c2C)c([N+](=O)[O-])c1,6,64.3,36.3,-1.8,1.7,12
O=C(NCCc1ccccc1)C(=O)NCc1ccncc1,10,2.7,-5.6,4.9,0.3,5
Cn1c(CNc2nc3ccccc3n2C)nc2ccccc21,24,42.5,50.5*,6.3,0.6,23
Cc1ccc(NC(=S)N2CCn3cccc3C2c2cccnc2)cc1 (stereo not given),10,14.7,80.5*,0.0,0.2,9
CCCOc1ccc(/C=N/NC(=S)Nc2ccccc2[N+](=O)[O-])c(O)c1,9,-1.0,98.4*,-4.8,-0.4,22
